Compound activity from PubChem.
The full list was thinned out, with hits kept by preference.
HSF1 activator: HSF-1 activators, primary screen, NIH3T3-HGL cells, MG132 stress, luminescence, single point | NIH3T3-HGL HSF-1 luciferase reporter, 8 h; 100% = twice DMSO control signal | activation, % at 9 µM | hit rate 1.7% among 300,000;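 active = mean replicate activation of at least 50% with a set share of replicates each reaching 50%; inconclusive = only one of those two conditions met; inactive = mean below 50% and too few replicates reaching it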;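 also: 0% = median of the neutral control wells and 100% = twice that signal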
T cruzi repl: inhibitors of intracellular T. cruzi growth, primary screen, luminescence, NIH3T3 host cells | T. cruzi beta-gal in NIH3T3, 90 h | inhibition, % (test concentration not listed) | hit rate 1.4% among 300,000;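 active = mean inhibition across valid replicates above about 55%, limit read from the data; inconclusive = mean below that limit but half or more replicates reach it; inactive = mean below it, under half of replicates reach it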;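 also: signal also drops with host cell toxicity which is not excluded here; 0% = plate median of DMSO wells and 100% = zero luminescence signal; higher percent means less beta-gal luminescence so fewer parasites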
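assay system = mouse NIH/3T3 fibroblasts infected with β-gal-expressing T. cruzi Tulahuen C4 | input = 5,000 NIH/3T3 host cells per well | buffer or medium = DMEM plus 2% FBS | timing = 3 h host attachment, then at least 90 h co-culture | measured by = GalScreen luminescence, 60 min | evaluation = luminescence reflecting intracellular parasite burden, expressed as percent inhibition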
L major viab: Leishmania major promastigote growth inhibition, primary screen; inhibition, % at 10 µM; hit rate 9% among 200,000; Leishmania major promastigotes, resazurin fluorescence viability; in the data active = inhibition above about 50%;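 also: promastigotes grown with compound for 44 hours at 28 °C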
HSF1 inhib: HSF1 inhibitors in luciferase reporter cells, primary screen, cell-based, NIH3T3, luminescence | NIH3T3-HGL HSE-luciferase, MG132-induced, luminescence 8 h; active compounds read low | hit rate 0.77% among 300,000 | activity change, negative = inhibition, % at 7.5 µM (by protocol);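 active = more than half of replicate wells show activity change below -50%, luminescence cut by over half; inconclusive = some wells, but at most half, below -50%; inactive = no replicate well below -50%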;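 also: luciferase reports HSF-1 transcriptional activity via heat shock element; 0% = median of DMSO wells and -100% = zero luminescence signal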
Hsp70 act: Hsp70 transcriptional activators, primary screen, cell-based, HeLa, Hsp70 promoter luciferase, luminescence, 10 µM | HeLa Hsp70 promoter luciferase reporter; scaled: vehicle 0, proteasome-inhibitor control 100% | activation, % at 10 µM | hit rate 0.04% among 200,000;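 active = activation above the mean across all tested compounds plus 3 SD, cutoff set per campaign, cut at about 5.5% in these data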;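 also: 100% = MG132 at 30 µM as the positive control and 0% = DMSO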
Numbers without * were called inactive; ? = inconclusive; nt = no result shown.

SMILES | HSF1 activator | T cruzi repl | L major viab | HSF1 inhib | Hsp70 act
CC[n+]1c(/C=C2\C=C(C)CC(C)C2)sc2ccccc21 (stereo not given) | 27.5 | 23.3 | 100.3* | 6.4 | -0.4
O=[N+]([O-])c1ccc(/C=C/c2ccc3cccc([N+](=O)[O-])c3n2)cc1 | 49.7 | 13.2 | 51.0* | 14.2 | -0.5
CN(C)S(=O)(=O)c1ccc(C(=O)NCC(=O)N/N=C/c2ccccc2Cl)cc1 | 15.4 | 5.9 | 68.5* | 4.8 | -0.3
Cc1ccc(OCCCn2ccnc2)c(Br)c1 | 12.6 | 30.7 | nt | 1.8 | nt
Cc1cccc(CN2CCc3c(OCC(=O)N4CCCc5ccccc54)cccc3C2=O)c1 | 9.4 | 7.9 | 28.2 | 15.9 | -0.3
COCCNCCCOc1ccc(C(C)(C)c2ccccc2)cc1 | -4.3 | 5.1 | 98.6* | -1.8 | -0.6
CCOc1ccc2oc(C(=O)Nc3cc(C)ccn3)c(C)c2c1 | 32.2 | 7.3 | nt | 17.5 | nt
Cc1cc(OCc2nc(-c3cccs3)no2)cc(C)c1Cl | 17.1 | -1.9 | -1.6 | 18.0 | 0.5
O=S(=O)(Nc1ccc(-c2csc(-c3ccccc3)n2)cc1)c1ccccc1 | 42.4 | 33.3 | -2.4 | 8.3 | 0.1
CCC(C)Oc1cc(-c2ccnc(Nc3cccc(Cl)c3)n2)ccn1 (stereo not given) | -29.1 | 56.7* | nt | -17.1 | nt
Cc1cc(C)nc(SCc2ccc(F)cc2)n1 | -4.3 | -11.3 | -6.2 | 1.6 | -0.4
Cc1ccnc(N2CCCC(C(=O)Nc3ccc(C)c(C)c3)C2)n1 (stereo not given) | 59.8* | 2.1 | nt | 25.3 | nt
Cc1ccc(C(=O)CC(=O)c2cccc(F)c2)c(O)c1 | 8.3 | 7.2 | 97.3* | 11.4 | -0.3
O=C(COC(=O)c1ncc(Cl)c(Cl)c1Cl)NC(=O)c1ccccc1 | 16.2 | -22.0 | nt | 4.9 | nt
C=CCCCCCCCCC(=O)Nc1c[nH]c(=O)[nH]c1=O | -4.3 | -31.2 | 93.4* | 1.8 | -0.3
Clc1ccccc1OCCCCn1ccnc1 | 9.4 | 62.9* | 100.0* | 5.8 | -0.2
CNC(=S)N(Cc1ccco1)Cc1cc2cc(OC)c(OC)cc2[nH]c1=O | 56.7* | 3.8 | 6.2 | 14.6 | -0.3
Cc1[nH]c2ccccc2c1SCc1nnc(SCc2ccccc2)n1C | 3.0 | 17.8 | nt | -4.8 | nt
CCN1CCN(C(CNS(=O)(=O)c2ccc(Cl)cc2)c2cccnc2)CC1 (stereo not given) | 17.2 | 25.6 | nt | -6.4 | nt
O=C(N/N=C/c1ccccc1Cl)c1ccc(F)cc1 | 55.8* | -1.0 | -3.1 | 32.5 | -0.2
Clc1cccc(OCCN2CCOCC2)c1 | -0.2 | -10.9 | 7.5 | 1.6 | 0.1
O=C1CN(CC(=O)N2CCCCC2)c2ccccc2O1 | 23.0 | 8.1 | 97.8* | 10.3 | -0.2
COC(=O)c1ccc(CN2CCN(CC=C(C)C)C(CCO)C2)cc1 (stereo not given) | -8.1 | 27.0 | 73.0* | 1.7 | -0.2
COc1cccc(CN(C(=O)c2ccccc2Cl)C2CCS(=O)(=O)C2)c1 (stereo not given) | -11.4 | 0.3 | nt | 0.6 | nt
Cc1ccc2c(c1)COc1c3ccc(C(=O)NCC4CC4)cc3nn1-2 | 24.4 | 3.0 | nt | 21.5 | nt
SMILES | HSF1 activator | T cruzi repl | L major viab | HSF1 inhib | Hsp70 act
Cc1nc(N)sc1C(=O)N/N=C/c1ccccc1[N+](=O)[O-] | 33.7 | 12.2 | 91.8* | 31.0 | 0.3
COCCNC(=O)/C(C#N)=C/c1cccc(/C=C(\C#N)C(=O)NCCOC)c1 | -14.6 | -21.1 | 99.2* | -2.7 | -0.3
COc1cccc(OCCNC(=O)c2cccc(OC)c2)c1 | -3.1 | -18.6 | 0.7 | 2.7 | 0.5
CCOC(=O)c1cc(-c2ccc(C)cc2)n(CCC(=O)N2CCN(c3ccccn3)CC2)c1C | 13.3 | 21.5 | 89.5* | -2.8 | 0.1
Cc1cc(=O)oc2cc(OCc3ccc(S(=O)(=O)N4CCOCC4)cc3)ccc12 | 0.5 | 30.6 | 80.2* | 5.7 | 0.0
COc1ccc(Nc2cccc(Cl)c2)c(C(=O)O)c1 | 2.0 | -31.4 | 50.6* | -13.8 | -0.6
COCCNC(=O)C1(C(F)(F)F)CC(CCCO)CCCO1 (stereo not given) | -8.2 | 8.2 | nt | 1.2 | nt
COc1cc2c(cc1OC)C1(CCCC1)C(N)=C2C#N | nt | nt | 99.6* | nt | -0.3
COc1ccc(-c2cn3cccnc3n2)cc1NS(=O)(=O)c1ccccc1 | 10.9 | -1.8 | 1.6 | 3.8 | -0.1
Fc1cccc(-c2cc3nc4c(c(NCc5ccco5)n3n2)CCCC4)c1 | 48.6 | 40.8 | 86.7* | 22.2 | -0.1
Cc1cc(/C=N/NC(N)=S)c(C)n1-c1cccc(Cl)c1 | -0.5 | 73.3* | 94.2* | -3.1 | -0.3
COc1ccccc1-n1cnc2cc(NCc3cccs3)ccc21 | -0.7 | 13.0 | 96.4* | 12.8 | 0.0
COc1ccc(C(=O)NC2CCCCCC2)cc1S(=O)(=O)N1CCCc2ccccc21 | -9.7 | 14.2 | 94.0* | -3.0 | -0.3
Cc1ccc(-c2nn(C)c(=O)c3ccccc23)cc1S(=O)(=O)NCCN1CCOCC1 | 18.1 | 2.4 | 64.8* | 3.7 | 0.6
CC(=O)Nc1ccc(N2CCCC(C)C2)c([N+](=O)[O-])c1 (stereo not given) | 6.8 | 13.5 | 11.0 | 5.1 | -0.2
CSCC[C@H](N)C(=O)NCC1CCC(C(=O)Nc2ccc3c(c2)OCO3)CC1 (stereo not given in full) | 2.3 | 4.6 | nt | -1.7 | nt
COc1c(C)cc(C(=O)C2CCCN(C(=O)/C=C/c3ccccn3)C2)cc1C (stereo not given) | 11.9 | -3.5 | 14.4 | -1.5 | -0.2
O=[N+]([O-])c1ccc(C=Nc2ccc(Cl)c([N+](=O)[O-])c2)s1 | nt | nt | 100.3* | nt | 0.7
Cn1c(-c2ccc([N+](=O)[O-])cc2)nc2ccccc21 | 18.2 | 19.1 | 12.8 | 16.4 | 0.4
CSc1nnc(C)c(=O)n1COC(=O)/C=C/c1ccc2c(c1)OCO2 | nt | 6.5 | 8.2 | nt | 0.2
O=C(Nc1ccc2c(c1)OCCO2)c1cccc2nc3ccccc3nc12 | 20.5 | 65.3* | -2.4 | 6.8 | -0.2
COc1ccc(NS(=O)(=O)c2ccc(-c3n[nH]c(=S)n3Cc3ccccc3)cc2)cc1 | 9.1 | 3.3 | nt | 3.8 | nt
c1ccc2oc(-c3ccc(Nc4nc(N5CCCC5)nc(N5CCOCC5)n4)cc3)nc2c1 | -0.7 | 21.3 | 15.9 | -10.7 | 0.2
CC(Nc1nc(-c2cccnc2)nc2ccccc12)c1ccc(F)cc1 (stereo not given) | 19.8 | 56.0* | nt | 9.7 | nt
COc1ccccc1NC(=O)C1=C(C)Nc2nc(-c3ccc(N(C)C)cc3)nn2C1c1ccncc1 (stereo not given) | nt | nt | 21.4 | nt | -0.2
